Reference: ChEMBL document CHEMBL1138555, “N-acylated and N,N'-diacylated imidazolidine-2-thione derivatives and N,N'-diacylated tetrahydropyrimidine-2(1H)-thione analogues: synthesis and antiproliferative activity” (Eur J Med Chem, 2009)
pIC50: −log10 of the molar value.

How the values were obtained:
[1] = test system: IGROV-1; assay: Growth inhibition of human IGROV1 cells after 48 hrs by sulforhodamine B assay; assay type: functional; conditions: IGROV-1, 48 h
Summary of the method: (§1)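 NCI screen panel. Five 10-fold concentrations from 10^-4 to 10^-8 M. Exposure for the last 48 h of a 72 h incubation. Growth estimated by sulforhodamine B protein assay. GI50 is the concentration giving 50% growth inhibition. Where that level was not reached or was exceeded, the value is given as above or below the highest or lowest concentration tested.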

[2] = test system: T47D; assay: Growth inhibition of human T47D cells after 48 hrs by sulforhodamine B assay; assay type: functional
Summary of the method: (§2)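 NCI in vitro panel screen. Compounds tested at five 10-fold dilutions, 10^-4 to 10^-8 M. Cells in 96-well plates were exposed for the last 48 h of a 72 h incubation. Viability/growth was read by sulforhodamine B protein assay. GI50 is the concentration giving 50% growth inhibition. Values beyond the tested range are reported as greater or less than the maximum or minimum concentration.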

[3] = test system: SN12C; assay: Growth inhibition of human SN12C cells after 48 hrs by sulforhodamine B assay; assay type: functional; summary of the method: as §2
[4] = test system: UACC-257; assay: Growth inhibition of human UACC257 cells after 48 hrs by sulforhodamine B assay; assay type: functional; conditions: UACC-257, 48 h; summary of the method: as §2
[5] = test system: OVCAR-5; assay: Growth inhibition of human OVCAR5 cells after 48 hrs by sulforhodamine B assay; assay type: functional; conditions: OVCAR-5, 48 h; summary of the method: as §1
[6] = test system: HOP-92; assay: Growth inhibition of human HOP92 cells after 48 hrs by sulforhodamine B assay; assay type: functional; conditions: HOP-92, 48 h; summary of the method: as §1
[7] = test system: CCRF-CEM; assay: Growth inhibition of human CCRF-CEM cells after 48 hrs by sulforhodamine B assay; assay type: functional; summary of the method: as §1
[8] = test system: SF-268; assay: Growth inhibition of human SF268 cells after 48 hrs by sulforhodamine B assay; assay type: functional; conditions: SF-268, 48 h; summary of the method: as §1
[9] = test system: NCI-H23; assay: Growth inhibition of human NCI-H23 cells after 48 hrs by sulforhodamine B assay; assay type: functional; conditions: NCI-H23, 48 h; summary of the method: as §1
[10] = test system: HCT-15; assay: Growth inhibition of human HCT15 cells after 48 hrs by sulforhodamine B assay; assay type: functional; conditions: HCT-15, 48 h; summary of the method: as §1
[11] = test system: NCI-H460; assay: Growth inhibition of human NCI-H460 cells after 48 hrs by sulforhodamine B assay; assay type: functional; conditions: NCI-H460, 48 h; summary of the method: as §1
[12] = test system: DU-145; assay: Growth inhibition of human DU145 cells after 48 hrs by sulforhodamine B assay; assay type: functional; conditions: DU-145, 48 h; summary of the method: as §1
[13] = test system: SNB-75; assay: Growth inhibition of human SNB75 cells after 48 hrs by sulforhodamine B assay; assay type: functional; conditions: SNB-75, 48 h; summary of the method: as §2
[14] = test system: OVCAR-3; assay: Growth inhibition of human OVCAR-3 cells after 48 hrs by sulforhodamine B assay; assay type: functional; conditions: OVCAR-3, 48 h; summary of the method: as §1
[15] = test system: NCI-H522; assay: Growth inhibition of human NCI-H522 cells after 48 hrs by sulforhodamine B assay; assay type: functional; conditions: NCI-H522, 48 h; summary of the method: as §1
[16] = test system: HT-29; assay: Growth inhibition of human HT-29 cells after 48 hrs by sulforhodamine B assay; assay type: functional; conditions: HT-29, 48 h; summary of the method: as §1
[17] = test system: HCT-116; assay: Growth inhibition of human HCT116 cells after 48 hrs by sulforhodamine B assay; assay type: functional; conditions: HCT-116, 48 h; summary of the method: as §1
[18] = Growth inhibition of human […] cells after 48 hrs by sulforhodamine B assay; assay type: functional; summary of the method: as §1
[19] = test system: BT-549; assay: Growth inhibition of human BT549 cells after 48 hrs by sulforhodamine B assay; assay type: functional; conditions: BT-549, 48 h; summary of the method: as §1
[20] = test system: SK-MEL-2; assay: Growth inhibition of human SK-MEL-2 cells after 48 hrs by sulforhodamine B assay; assay type: functional; conditions: SK-MEL-2, 48 h; summary of the method: as §1
[21] = test system: MOLT-4; assay: Growth inhibition of human MOLT4 cells after 48 hrs by sulforhodamine B assay; assay type: functional; conditions: MOLT-4, 48 h; summary of the method: as §1
[22] = test system: HL-60(TB); assay: Growth inhibition of human HL-60(TB) cells after 48 hrs by sulforhodamine B assay; assay type: functional; conditions: HL-60, 48 h
Summary of the method: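 NCI 60-cell-line screen protocol: cells exposed to compound at five 10-fold dilutions from 10^-4 to 10^-8 M for the last 48 h of a 72 h incubation. Sulforhodamine B protein assay estimated viability/growth. GI50 (50% growth inhibition) derived; where not reached or exceeded, reported as greater or less than the highest or lowest concentration tested.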

[23] = test system: U-251; assay: Growth inhibition of human U251 cells after 48 hrs by sulforhodamine B assay; assay type: functional; conditions: U-251, 48 h; summary of the method: as §2
[24] = test system: SNB-19; assay: Growth inhibition of human SNB19 cells after 48 hrs by sulforhodamine B assay; assay type: functional; conditions: SNB-19, 48 h; summary of the method: as §2
[25] = test system: HOP-62; assay: Growth inhibition of human HOP62 cells after 48 hrs by sulforhodamine B assay; assay type: functional; conditions: HOP-62, 48 h; summary of the method: as §1
[26] = test system: LOX IMVI; assay: Growth inhibition of human LOXIMVI cells after 48 hrs by sulforhodamine B assay; assay type: functional; summary of the method: as §1
[27] = test system: OVCAR-4; assay: Growth inhibition of human OVCAR4 cells after 48 hrs by sulforhodamine B assay; assay type: functional; conditions: OVCAR-4, 48 h; summary of the method: as §1
[28] = test system: 786-0; assay: Growth inhibition of human 786-0 cells after 48 hrs by sulforhodamine B assay; assay type: functional; conditions: 786-0, 48 h; summary of the method: as §1
[29] = test system: A498; assay: Growth inhibition of human A498 cells after 48 hrs by sulforhodamine B assay; assay type: functional; conditions: A498, 48 h; summary of the method: as §1
[30] = test system: SF-539; assay: Growth inhibition of human SF539 cells after 48 hrs by sulforhodamine B assay; assay type: functional; conditions: SF-539, 48 h; summary of the method: as §1
[31] = test system: OVCAR-8; assay: Growth inhibition of human OVCAR8 cells after 48 hrs by sulforhodamine B assay; assay type: functional; conditions: OVCAR-8, 48 h; summary of the method: as §1
[32] = test system: MT4; assay: Antiproliferative activity against human MT4 cells assessed as reduction of growth by MTT assay; assay type: functional, cell-based
Summary of the method: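 MT-4 lymphoblastoid T cells (ATCC) in RPMI 1640 with 10% FCS, penicillin/streptomycin, checked for mycoplasma. 1 × 10⁴ mock-infected cells per well with serial dilutions from a 100 mM DMSO stock. Incubated 4 days at 37 °C, viable cells counted by MTT. IC50 versus untreated controls by linear regression. Mean of three separate experiments.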

[33] = test system: EKVX; assay: Growth inhibition of human EKVX cells after 48 hrs by sulforhodamine B assay; assay type: functional; summary of the method: as §1
[34] = test system: SK-MEL-28; assay: Growth inhibition of human SK-MEL-28 cells after 48 hrs by sulforhodamine B assay; assay type: functional; conditions: SK-MEL-28, 48 h; summary of the method: as §1
[35] = test system: RXF 393; assay: Growth inhibition of human RXF393 cells after 48 hrs by sulforhodamine B assay; assay type: functional; conditions: RXF 393, 48 h; summary of the method: as §1
[36] = test system: PC-3; assay: Growth inhibition of human PC3 cells after 48 hrs by sulforhodamine B assay; assay type: functional; conditions: PC-3, 48 h; summary of the method: as §1
[37] = test system: MCF7; assay: Growth inhibition of human MCF7 cells after 48 hrs by sulforhodamine B assay; assay type: functional; conditions: MCF7, 48 h; summary of the method: as §1
[38] = test system: Malme-3M; assay: Growth inhibition of human MALME-3M cells after 48 hrs by sulforhodamine B assay; assay type: functional; summary of the method: as §1
[39] = test system: UACC-62; assay: Growth inhibition of human UACC62 cells after 48 hrs by sulforhodamine B assay; assay type: functional; conditions: UACC-62, 48 h; summary of the method: as §2
[40] = test system: NCI/ADR-RES; assay: Growth inhibition of human NCI/ADR-RES cells after 48 hrs by sulforhodamine B assay; assay type: functional; summary of the method: as §1
[41] = test system: UO-31; assay: Growth inhibition of human UO31 cells after 48 hrs by sulforhodamine B assay; assay type: functional; conditions: UO-31, 48 h; summary of the method: as §2

| Compound | GI50 [1] | GI50 [2] | GI50 [3] | GI50 [4] | GI50 [5] | GI50 [6] | GI50 [7] | GI50 [8] | GI50 [9] | GI50 [10] | GI50 [11] | GI50 [12] | GI50 [13] | GI50 [14] | GI50 [15] | GI50 [16] | GI50 [17] | GI50 [18] | GI50 [19] | GI50 [20] | further results |
| --- | --- | --- | --- | --- | --- | --- | --- | --- | --- | --- | --- | --- | --- | --- | --- | --- | --- | --- | --- | --- | --- |
| O=C(c1ccc(Cl)cc1Cl)N1CCN(C(=O)c2ccc(Cl)cc2Cl)C1=S | 21 µM | 19.5 µM | 18.1 µM | 28.2 µM | 21.6 µM | 7.8 µM | 19.5 µM | 24.5 µM | 19.8 µM | 22.1 µM | 35.4 µM | 30.6 µM | 22.3 µM | 19.7 µM | 18.2 µM | 20.4 µM | 23.5 µM | 12.9 µM | 21.1 µM | 18.4 µM | GI50 [21]: 20.5 µM; GI50 [22]: 16.6 µM; GI50 [23]: 17.8 µM; GI50 [24]: 24.9 µM; GI50 [25]: 23.1 µM; GI50 [26]: 17.1 µM; GI50 [27]: 25.8 µM; GI50 [28]: 18.6 µM; GI50 [29]: 16.1 µM; GI50 [30]: 27.2 µM; GI50 [31]: 22.1 µM; pIC50 [32]: 4.41; GI50 [33]: 20.5 µM; GI50 [34]: 18.4 µM; GI50 [35]: 18.5 µM; GI50 [36]: 22.7 µM; GI50 [37]: 18.3 µM; GI50 [38]: 25.4 µM; GI50 [39]: 17.3 µM; GI50 [40]: 24.8 µM |
| COc1cc(C(=O)N2CCN(C(=O)c3cc(OC)c(OC)c(OC)c3)C2=S)cc(OC)c1OC | 24.7 µM | 13.1 µM | 17.1 µM | 21.7 µM | 23.2 µM | 16.1 µM | 12.2 µM | 11.5 µM | 18.7 µM | 20.2 µM | 27.2 µM | 13.6 µM | 7.1 µM | 15.2 µM | 3.7 µM | 22.7 µM | 18.2 µM | 3.7 µM | 17.4 µM | 16.3 µM | GI50 [21]: 23.5 µM; GI50 [22]: 16 µM; GI50 [23]: 16.3 µM; GI50 [24]: 18.5 µM; GI50 [41]: 0.2 µM; GI50 [25]: 15.2 µM; GI50 [26]: 15.4 µM; GI50 [27]: 16.9 µM; GI50 [28]: 11.4 µM; GI50 [29]: 17.7 µM; GI50 [30]: 14.5 µM; GI50 [31]: 21.9 µM; pIC50 [32]: 5.15; GI50 [34]: 17.2 µM; GI50 [35]: 14.3 µM; GI50 [36]: 15 µM; GI50 [37]: 5.2 µM; GI50 [38]: 13.4 µM; GI50 [39]: 14.9 µM; GI50 [40]: 26.8 µM |
| O=C(c1ccc(Cl)c(Cl)c1)N1CCN(C(=O)c2ccc(Cl)c(Cl)c2)C1=S | 19.7 µM | 17.5 µM | 18.3 µM | 17.3 µM | 24.3 µM | 20 µM | 4.5 µM | 16.8 µM | 22 µM | 19.6 µM | 22 µM | 14.7 µM | 18.9 µM | 17.1 µM | 6.1 µM | 24.2 µM | 18.1 µM | 1.8 µM | 23.6 µM | 18.4 µM | GI50 [21]: 15.7 µM; GI50 [22]: 12.7 µM; GI50 [23]: 16.4 µM; GI50 [24]: 21.4 µM; GI50 [25]: 17.6 µM; GI50 [26]: 7.6 µM; GI50 [27]: 16.8 µM; GI50 [28]: 7.2 µM; GI50 [29]: 20.2 µM; GI50 [30]: 15.1 µM; GI50 [31]: 19 µM; pIC50 [32]: 5.34; GI50 [33]: 20.8 µM; GI50 [34]: 30.6 µM; GI50 [35]: 17.8 µM; GI50 [36]: 16.7 µM; GI50 [37]: 5.6 µM; GI50 [38]: 14.9 µM; GI50 [39]: 18.1 µM; GI50 [40]: 34.4 µM |
